# Source: ChEMBL document CHEMBL1123409, “Analogues of platelet activating factor. 4. Some modifications of the phosphocholine moiety” (J Med Chem, 1986)
# How the values were obtained:
# Oryctolagus cuniculus [1] = organism: Oryctolagus cuniculus; assay: The maximum aggregation response observed at 1e-5 M concentration of the compound; assay type: functional
# [2] = The ratio of (MABP / Platelet EC 50) x 10^-8
# Rattus norvegicus = assay: Intravenous dose required to decrease mean arterial blood pressure (MABP) 50 mm Hg; assay type: functional
# Outline: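 Spontaneously hypertensive rats, dosed intravenously. The dose that lowers mean arterial blood pressure by 50 mm Hg is read from the dose-response curve.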
# Oryctolagus cuniculus [3] = organism: Oryctolagus cuniculus; assay: The maximum aggregation response observed at 1e-6 M concentration of the compound; assay type: functional
# Oryctolagus cuniculus [4] = organism: Oryctolagus cuniculus; assay: Effective concentration required to produce 50% of maximum aggregation of platelets; assay type: functional, organism-based
# Outline: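 Aggregation tested in rabbit platelet-rich plasma. In each experiment, a dose-response curve was built from six to eight doses spanning 10^-9 to 10^-4 M, with three to four replicates per dose level. EC50 is the molar concentration giving 50% of that analogue's own maximum aggregation response.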
# Oryctolagus cuniculus [5] = organism: Oryctolagus cuniculus; assay: The maximum aggregation response observed at 1.7e-4 M concentration of the compound; assay type: functional
# Oryctolagus cuniculus [6] = organism: Oryctolagus cuniculus; assay: The maximum aggregation response observed at 1.8e-4 M concentration of the compound; assay type: functional
# Oryctolagus cuniculus [7] = organism: Oryctolagus cuniculus; assay: The maximum aggregation response observed at 1.48e-5 M concentration of the compound; assay type: functional
# Oryctolagus cuniculus [8] = organism: Oryctolagus cuniculus; assay: The maximum aggregation response observed at 6.8e-6 M concentration of the compound; assay type: functional
# Oryctolagus cuniculus [9] = organism: Oryctolagus cuniculus; assay: The maximum aggregation response observed at 5e-5 M concentration of the compound; assay type: functional
# [10] = The ratio of (MABP / Platelet EC 50) x 100; assay type: functional
# Oryctolagus cuniculus [11] = organism: Oryctolagus cuniculus; assay: The maximum aggregation response observed at 1.6e-4 M concentration of the compound; assay type: functional
# Oryctolagus cuniculus [12] = organism: Oryctolagus cuniculus; assay: The maximum aggregation response observed at 1.7e-4M concentration of the compound; assay type: functional
Compound,Ratio [2],Dose (Rattus norvegicus) [µg/kg],further results
CCCCCCCCCCCCCCCCCCOCC(COP(=O)([O-])OCCCC[N+](C)(C)C)OC(C)=O (stereo not given),0.36,15.85,Max aggregation response (Oryctolagus cuniculus [1]): 71
CCCCCCCCCCCCCCCCOCC(COP(=O)([O-])OCCC[N+](C)(C)C)OC(C)=O (stereo not given),0.57,1.43,Max aggregation response (Oryctolagus cuniculus [3]): 65
CCCCCCCCCCCCCCCCOCC(COP(=O)([O-])OCCCCCC[N+](C)(C)C)OC(C)=O (stereo not given),0.06,164.9,EC50 (Oryctolagus cuniculus [4]): 27 µM; Max aggregation response (Oryctolagus cuniculus [5]): 35
CCCCCCCCCCCCCCCCOCC(COP(=O)([O-])OCCCC[N+](C)(C)C)OC(C)=O (stereo not given),0.65,4.84,Max aggregation response (Oryctolagus cuniculus [6]): 68
CCCCCCCCCCCCCCCCCCOCC(COP(=O)([O-])OCC[N+](C)(C)C)OC(C)=O (stereo not given),1.34,3.17,Max aggregation response (Oryctolagus cuniculus [7]): 75
CCCCCCCCCCCCCCCCOCC(COP(=O)([O-])OCC(C)[N+](C)(C)C)OC(C)=O (stereo not given),0.47,0.15,Max aggregation response (Oryctolagus cuniculus [3]): 66
CCCCCCCCCCCCCCCCOCC(COP(=O)([O-])OCC[N+](C)(C)C)OC(C)=O (stereo not given) [PLATELET ACTIVATING FACTOR],0.47,1.25,Max aggregation response (Oryctolagus cuniculus [8]): 71
CCCCCCCCCCCCCCCCOCC(COP(=O)([O-])OCC(c1ccccc1)[N+](C)(C)C)OC(C)=O (stereo not given),,3.93,Max aggregation response (Oryctolagus cuniculus [9]): 69; Ratio [10]: 0.06
CCCCCCCCCCCCCCCCOCC(COP(=O)([O-])OCCCCCCCCCC[N+](C)(C)C)OC(C)=O (stereo not given),,>4000,EC50 (Oryctolagus cuniculus [4]): 59 µM; Max aggregation response (Oryctolagus cuniculus [11]): 18
CCCCCCCCCCCCCCCCOCC(COP(=O)([O-])OCCCCCCCC[N+](C)(C)C)OC(C)=O (stereo not given),,>4000,EC50 (Oryctolagus cuniculus [4]): 37 µM; Max aggregation response (Oryctolagus cuniculus [12]): 41
CCCCCCCCCCCCCCCCOCC(COP(=O)([O-])Oc1cccc(C[N+](C)(C)C)c1)OC(C)=O (stereo not given),0.23,1.36,Max aggregation response (Oryctolagus cuniculus [9]): 64
CCCCCCCCCCCCCCCCCCOCC(COP(=O)([O-])CC[N+](C)(C)C)OC(C)=O (stereo not given),3.83,76.54,Max aggregation response (Oryctolagus cuniculus [1]): 82
CCCCCCCCCCCCCCCCOCC(COP(=O)([O-])OC(C)C[N+](C)(C)C)OC(C)=O (stereo not given),0.28,1.16,Max aggregation response (Oryctolagus cuniculus [1]): 74
